Experimental data reported in article PMC6433393 (Journal of chromatography. B, Analytical technologies in …, 2012).
Blank lines part the entries; values can stand above or below the molecule they belong to.

Experiments:
[1] = Stability of MX in human whole blood kept in ice bath before centrifugation; type: in vitro ADME
Outline: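 From one patient, five 2-ml lithium-heparin blood tubes were drawn 70 min after infusion and kept in an ice bath. They were centrifuged 0, 30, 60, 90 and 120 min after drawing (1500 × g, 4 °C, 5 min). Plasma was analysed later by the derivatisation LC-MS/MS method, and the mean, SD and %CV were calculated.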

[2] = Stability of MX stock solution; type: physicochemical; conditions: for Recovery ± SD (n = 6): Stock solution 2.00 mg/ml
Outline: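 The 2.00 mg/ml stock was stored at 4 °C or at 23 °C, then serially diluted to 45.0 ng/ml in 1% formic acid. It was derivatised with IS and analysed by MRM LC-MS/MS. Six parallel measurements gave the mean analyte/IS peak-area ratio, expressed as percent recovery against freshly prepared stock.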

[3] = Stability of MX in human plasma QCs; type: in vitro ADME; conditions: for recoveries of QC samples: three concentrations (3.50, 45.0 and 450 ng/ml)
Outline: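 Plasma QCs were prepared in pooled human plasma with 10% 0.100 N HCl and held on the bench (23 °C), in the autosampler (15 °C), through freeze-thaw cycles (−70 to 23 °C) or at −70 °C. Samples were derivatised with 4-(N,N-diethylamino)benzaldehyde (70 °C, 1 h), extracted into MTBE and run by MRM LC-MS/MS. The mean MX/MX-d3 peak-area ratio (n = 6) relative to freshly prepared QCs is given as percent recovery.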

[4] = Phase I clinical trial pharmacokinetic study of MX; type: in vivo, human; conditions: for Measured [MX] First analysis / Measured [MX] Re-analysis after 9 months: patient plasma; for Measured [MX] Re-analysis after 9 months: after 9-month storage at −70 °C
Outline: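 Heparinised blood was iced, spun (1500 × g, 4 °C, 5 min), and plasma stored at −70 °C. Plasma was derivatised and assayed by LC-MS/MS against a calibration curve. Infusion data were fitted one-compartment; 1-h data were analysed by NCA.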

[5] = clinical trials, TMZ dosing regimen 150 mg/m^2/day; cited from earlier work
[6] = patients, 1-h iv infusion, 20 patients (46 cycles), with oral TMZ

changes in MX concentration in human whole blood ([1]; over a period of 2 hours, samples kept in an ice bath): no significant changes | measured MX concentration, mean value ([1]; patient blood, ice bath, centrifuged 0-120 min after drawing, SD 0.1 ng/ml): 10.5 ng/mL | Recovery ± SD (n = 6) ([2]; Bench-top 23 °C, 18 hours): 98.4 ± 6% | Recovery ± SD (n = 6) ([2]; Refrigerator 4 °C, 5 months): 96.4 ± 7% | recoveries of stock solutions ([2]; refrigerator (4 °C) and bench top (23 °C)): 96.4–98.4% | Recovery ± SD (n = 6) ([3]; High QC 450 ng/ml plasma, Autosampler 15 °C, 3 days): 96.9 ±3% | Recovery ± SD (n = 6) ([3]; High QC 450 ng/ml plasma, Bench-top 23 °C, 18 hours): 95.7 ± 2% | Recovery ± SD (n = 6) ([3]; High QC 450 ng/ml plasma, Deep freezer (Long-term) −70 °C, 5 months): 103 ± 2% | Recovery ± SD (n = 6) ([3]; High QC 450 ng/ml plasma, Freeze & thaw −70 to 23 °C, 3 cycles): 96.2 ± 2% | Recovery ± SD (n = 6) ([3]; Low QC 3.50 ng/ml plasma, Autosampler 15 °C, 3 days): 90.7 ±6% | Recovery ± SD (n = 6) ([3]; Low QC 3.50 ng/ml plasma, Bench-top 23 °C, 18 hours): 89.4 ± 4% | Recovery ± SD (n = 6) ([3]; Low QC 3.50 ng/ml plasma, Deep freezer (Long-term) −70 °C, 5 months): 95.7 ±3% | Recovery ± SD (n = 6) ([3]; Low QC 3.50 ng/ml plasma, Freeze & thaw −70 to 23 °C, 3 cycles): 96.6 ± 2% | Recovery ± SD (n = 6) ([3]; Mid QC 45.0 ng/ml plasma, Autosampler 15 °C, 3 days): 94.5 ± 5% | Recovery ± SD (n = 6) ([3]; Mid QC 45.0 ng/ml plasma, Bench-top 23 °C, 18 hours): 94.5 ± 4% | Recovery ± SD (n = 6) ([3]; Mid QC 45.0 ng/ml plasma, Deep freezer (Long-term) −70 °C, 5 months): 101 ± 2% | Recovery ± SD (n = 6) ([3]; Mid QC 45.0 ng/ml plasma, Freeze & thaw −70 to 23 °C, 3 cycles): 94.4 ± 2% | recoveries of QC samples ([3]; autosampler (15 °C)): 90.7–96.9% | recoveries of QC samples ([3]; bench top): 89.4–95.7% | recoveries of QC samples ([3]; long-term storage (5 months)): 95.7–103% | recoveries of QC samples ([3]; three freeze-and-thaw cycles (−70 to 23 °C)): 94.4–96.6% | Measured [MX] First analysis ([4]; sampling 0.250 h): 5.36 ng/mL | Measured [MX] Re-analysis after 9 months ([4]; sampling 0.250 h): 5.69 ng/mL | Measured [MX] First analysis ([4]; sampling 0.500 h): 8.95 ng/mL | Measured [MX] Re-analysis after 9 months ([4]; sampling 0.500 h): 10.2 ng/mL | Measured [MX] First analysis ([4]; sampling 0.750 h): 16.2 ng/mL | Measured [MX] Re-analysis after 9 months ([4]; sampling 0.750 h): 18.2 ng/mL | Measured [MX] First analysis ([4]; sampling 0.983 h): 20.5 ng/mL | Measured [MX] Re-analysis after 9 months ([4]; sampling 0.983 h): 22.1 ng/mL | Measured [MX] First analysis ([4]; sampling 1.17 h): 25 ng/mL | Measured [MX] Re-analysis after 9 months ([4]; sampling 1.17 h): 27.1 ng/mL | Measured [MX] First analysis ([4]; sampling 2.00 h): 24.2 ng/mL | Measured [MX] Re-analysis after 9 months ([4]; sampling 2.00 h): 24.3 ng/mL | Measured [MX] First analysis ([4]; sampling 4.00 h): 18.3 ng/mL | Measured [MX] Re-analysis after 9 months ([4]; sampling 4.00 h): 20 ng/mL | Measured [MX] First analysis ([4]; sampling 6.00 h): 19 ng/mL | Measured [MX] Re-analysis after 9 months ([4]; sampling 6.00 h): 19.5 ng/mL | Measured [MX] First analysis ([4]; sampling 8.00 h): 18.9 ng/mL | Measured [MX] Re-analysis after 9 months ([4]; sampling 8.00 h): 17.5 ng/mL | Measured [MX] First analysis ([4]; sampling 12.0 h): 15.6 ng/mL | Measured [MX] Re-analysis after 9 months ([4]; sampling 12.0 h): 16.2 ng/mL | Measured [MX] First analysis ([4]; sampling 24.0 h): 13.3 ng/mL | Measured [MX] Re-analysis after 9 months ([4]; sampling 24.0 h): 13.2 ng/mL | Measured [MX] First analysis ([4]; sampling 48.0 h): 9.46 ng/mL | Measured [MX] Re-analysis after 9 months ([4]; sampling 48.0 h): 10 ng/mL | Measured [MX] First analysis ([4]; sampling 72.0 h): 6.56 ng/mL | Measured [MX] Re-analysis after 9 months ([4]; sampling 72.0 h): 6.46 ng/mL | Measured [MX] First analysis ([4]; sampling 96.0 h): 4.46 ng/mL | Measured [MX] Re-analysis after 9 months ([4]; sampling 96.0 h): 4.76 ng/mL | Measured [MX] First analysis ([4]; sampling 120 h): 3.55 ng/mL | Measured [MX] Re-analysis after 9 months ([4]; sampling 120 h): 3.69 ng/mL | Measured [MX] First analysis ([4]; sampling 168 h): 2.11 ng/mL | Measured [MX] Re-analysis after 9 months ([4]; sampling 168 h): 2.29 ng/mL | Measured [MX] First analysis ([4]; sampling 192 h): 1.55 ng/mL | Measured [MX] Re-analysis after 9 months ([4]; sampling 192 h): 1.76 ng/mL | Measured [MX] First analysis ([4]; sampling 216 h): 1.22 ng/mL | Measured [MX] Re-analysis after 9 months ([4]; sampling 216 h): 1.39 ng/mL | mean Cmax [4, 6]: 14.98 ng/mL | mean t1/2 [4, 6]: 54.21 h
Compound: CON [MX, Methoxyamine]

Compound: Cn1nnc2c(C(N)=O)ncn2c1=O [TMZ, Temozolomide]
maximum concentrations (Cmax) in human plasma [5]: below 10 μg/ml
